According to ChEMBL document CHEMBL2311353, “Synthesis and antiproliferative activities of N-(naphthalen-2-yl)acetamide and N-(substituted phenyl)acetamide bearing quinolin-2(1H)-one and 3,4-dihydroquinolin-2(1H)-one derivatives” (Eur J Med Chem, 2013):

Key:
[1] = Antiproliferative activity against human NPC-TW01 cells after 72 hrs by MTT assay; assay type: functional, cell-based; conditions: NPC-TW01, 72 h
Method in brief: (§1)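 Log-phase cells were seeded, left overnight, then exposed to a range of compound concentrations for 72 h. MTT at 0.4 mg/mL in MEM was added for 2 h, and formazan was read at 570 nm. GI50 was taken from percent conversion relative to mock-treated controls.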

A498 = assay: Antiproliferative activity against human A498 cells after 72 hrs by MTT assay; assay type: functional, cell-based; conditions: A498, 72 h; method in brief: as §1
MKN-45 = assay: Antiproliferative activity against human MKN45 cells after 72 hrs by MTT assay; assay type: functional, cell-based; conditions: MKN-45, 72 h; method in brief: as §1
NCI-H661 = assay: Antiproliferative activity against human NCI-H661 cells after 72 hrs by MTT assay; assay type: functional, cell-based; conditions: NCI-H661, 72 h; method in brief: as §1
[2] = Antiproliferative activity against human Hep3B cells after 72 hrs by MTT assay; assay type: functional, cell-based, Hep 3B2; method in brief: as §1

Row | SMILES | IC50 (MKN-45) [µM] | IC50 (NCI-H661) [µM] | IC50 [1] [µM] | IC50 (A498) [µM] | IC50 [2] [µM]
1 | O=C(COc1ccc2c(c1)NC(=O)CC2)Nc1ccccc1 | 32.4 | 21.8 | 16 | 12 | 27.2
2 | O=C(COc1ccc2c(c1)NC(=O)CC2)Nc1ccc(-c2ccccc2)cc1 | 32.4 | 15.4 | 2.9 | 12 | 8.1
3 | O=C(COc1ccc2c(c1)NC(=O)CC2)Nc1ccc2ccccc2c1 | 26.9 | 11.2 | 8.9 | 8.6 | 19.2

The next lines start with results.

Row | IC50 (MKN-45) [µM] | IC50 (NCI-H661) [µM] | SMILES | IC50 [1] [µM] | IC50 (A498) [µM] | IC50 [2] [µM]
4 | 38.6 | 15.3 | O=C(COc1ccc2c(c1)NC(=O)CC2)Nc1ccc(F)cc1 | 15.8 | 11.3 | 27
5 | 36.3 | 16.4 | COc1ccc(NC(=O)COc2ccc3c(c2)NC(=O)CC3)cc1 | 13.1 | 19.3 | 31.1
